Assay results published in ChEMBL document CHEMBL1152253, “Inhibition of the CRM1-mediated nucleocytoplasmic transport by N-azolylacrylates: structure-activity relationship and mechanism of action” (Bioorg Med Chem, 2008).
Converted amounts (≈) assume the structure as drawn. The source made the active and inactive calls. No cut-off for these calls is given here.

Columns and labels:
[1] = molecular target: Exportin-1 (Homo sapiens) (UniProt O14980); experiment: Inhibition of CRM1-mediated nucleocytoplasmic transport of RevM5 mutant in HEK293 cells assessed as RevM5-GFP nuclear localization at 10 ug/ml after 2 hrs by fluorescence microscopy; type: cell-based
How it was run: (§1)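 HEK 293T cells in 96-well trays were transfected with pRevM5-GFP by calcium phosphate, and compound was added one day later. RevM5-GFP distribution was scored by fluorescence microscopy 2 h after addition. Mainly nuclear localization was scored positive; cytoplasmic localization was scored negative.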

[2] = molecular target: Exportin-1 (Homo sapiens) (UniProt O14980); experiment: Inhibition of CRM1-mediated nucleocytoplasmic transport of RevM5 mutant in HEK293 cells assessed as RevM5-GFP nuclear localization at 0.08 ug/ml after 2 hrs by fluorescence microscopy; type: cell-based; how it was run: as §1
[3] = molecular target: Exportin-1 (Homo sapiens) (UniProt O14980); experiment: Inhibition of CRM1-mediated nucleocytoplasmic transport of RevM5 mutant in HEK293 cells assessed as RevM5-GFP nuclear localization at 0.4 ug/ml after 2 hrs by fluorescence microscopy; type: cell-based; how it was run: as §1
[4] = molecular target: Exportin-1 (Homo sapiens) (UniProt O14980); experiment: Inhibition of CRM1-mediated nucleocytoplasmic transport of RevM5 mutant in HEK293 cells assessed as RevM5-GFP nuclear localization at 2 ug/ml after 2 hrs by fluorescence microscopy; type: cell-based; how it was run: as §1
[5] = Cytotoxicity against HIV1 3B infected human OM10.1 cells at 10 ug/mL after 48 hrs by MTT assay; type: cell-based
How it was run: (§2)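 Cytotoxicity was read by MTT viability staining on the same TNF-α-stimulated (1 ng/ml), twice-washed HIV-1(IIIB) chronically infected OM10.1 cultures (120,000 cells/well). Compound was present throughout the 48 h incubation at 37 °C.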

[6] = tested on: Human immunodeficiency virus 1; experiment: Antiviral activity against HIV1 NL4-3 infected in HEK293T cells assessed as inhibition of virion-associated p24 antigen production after 24 hrs by ELISA; type: functional, organism-based
How it was run: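 HEK 293T cells in DMEM with 10% heat-inactivated FCS were transfected with the HIV-1 molecular clone NL4-3 by calcium phosphate. Compounds were added at a range of concentrations. Virus-associated p24 antigen in the supernatant was measured by ELISA 24 h after compound addition.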

[7] = tested on: Human immunodeficiency virus 1; experiment: Antiviral activity against HIV1 3B infected in human OM10.1 cells assessed as inhibition of TNF-alpha-induced viral p24 production at 5 ug/mL after 48 hrs by ELISA; type: functional; parameters: scale not given: the % may be the effect or the level left
How it was run: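 OM10.1 cells chronically infected with HIV-1(IIIB), grown in RPMI 1640 with 10% FCS, were washed twice to remove cell-free virus and seeded at 120,000 cells/well with compound. Cultures were stimulated with 1 ng/ml TNF-α and incubated 48 h at 37 °C. Supernatant p24 was measured by ELISA.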

[8] = Cytotoxicity against HIV1 3B infected human OM10.1 cells at 20 ug/mL after 48 hrs by MTT assay; type: cell-based; how it was run: as §2
HeLa [9] = experiment: Inhibition of Rev-BFP/CRM1Cys528Ser-EYFP mutant interaction in human HeLa cells assessed as Rev-BFP/CRM1Cys528Ser-EYFP nuclear colocalization at 25 nM after 2 hrs by fluorescence microscopy; type: cell-based
How it was run: (§3)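 HeLa cells were co-transfected with Rev-BFP and CRM1-EYFP constructs (wild type or Cys528 mutant). One day later cells were PBS-washed and treated with compound in complete DMEM. Live cells were imaged by confocal microscopy at 30, 120 and 180 min and at 24 h. BFP was excited by a multiphoton laser at 760 nm, with emission collected at 390–480 nm. Read-out was Rev-dependent nucleolar co-localization of CRM1-EYFP.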

HeLa [10] = experiment: Inhibition of Rev-BFP/CRM1-EYFP interaction in human HeLa cells assessed as Rev-BFP/CRM1-EYFP nuclear colocalization by fluorescence microscopy; type: cell-based; how it was run: as §3

Exportin-1 (Homo sapiens), sequence (O14980 whole entry): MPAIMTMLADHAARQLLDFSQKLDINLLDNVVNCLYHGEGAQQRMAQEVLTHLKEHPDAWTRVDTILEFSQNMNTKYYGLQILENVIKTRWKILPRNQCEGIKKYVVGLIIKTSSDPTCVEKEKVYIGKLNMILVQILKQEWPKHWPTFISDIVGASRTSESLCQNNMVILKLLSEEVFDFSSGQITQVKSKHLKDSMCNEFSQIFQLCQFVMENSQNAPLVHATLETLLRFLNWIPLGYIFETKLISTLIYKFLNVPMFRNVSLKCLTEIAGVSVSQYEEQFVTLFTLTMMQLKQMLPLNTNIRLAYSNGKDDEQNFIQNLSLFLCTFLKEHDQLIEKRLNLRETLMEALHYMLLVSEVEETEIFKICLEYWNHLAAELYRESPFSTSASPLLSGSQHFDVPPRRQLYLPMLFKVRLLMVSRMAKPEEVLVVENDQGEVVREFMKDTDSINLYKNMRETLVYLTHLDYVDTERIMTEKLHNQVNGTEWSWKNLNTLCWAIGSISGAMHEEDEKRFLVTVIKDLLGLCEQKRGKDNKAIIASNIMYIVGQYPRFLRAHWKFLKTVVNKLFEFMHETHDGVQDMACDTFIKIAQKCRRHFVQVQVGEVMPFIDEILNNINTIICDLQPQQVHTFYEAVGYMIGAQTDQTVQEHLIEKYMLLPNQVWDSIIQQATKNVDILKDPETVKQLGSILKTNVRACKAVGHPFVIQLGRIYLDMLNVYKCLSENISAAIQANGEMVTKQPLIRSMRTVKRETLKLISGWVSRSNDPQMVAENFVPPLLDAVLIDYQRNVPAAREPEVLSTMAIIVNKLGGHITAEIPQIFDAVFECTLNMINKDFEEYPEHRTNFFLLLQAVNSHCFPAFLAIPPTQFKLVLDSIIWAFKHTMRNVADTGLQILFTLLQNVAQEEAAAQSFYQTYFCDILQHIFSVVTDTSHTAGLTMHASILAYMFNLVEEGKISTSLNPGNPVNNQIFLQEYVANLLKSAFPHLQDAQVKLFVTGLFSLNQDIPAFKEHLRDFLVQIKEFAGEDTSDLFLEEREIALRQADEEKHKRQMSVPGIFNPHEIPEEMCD

Compound	Activity [1]	Activity [2]	Activity [3]	Activity [4]	other results
CCOC(=O)/C=C\n1nnc(-c2ccc(Cl)cc2)n1	Active	inactive	inactive	–	–
Brc1cccc(-c2nnn[nH]2)c1	inactive	inactive	inactive	inactive	–
CCOC(=O)/C=C\n1nnc(-c2cc(Cl)ccc2N)n1	Active	inactive	Active	Active	–
CCOC(=O)/C=C\n1nnc(-c2ccccc2)n1	Active	inactive	inactive	inactive	–
CCOC(=O)/C=C/n1nnnc1-c1cccc(F)c1	–	inactive	inactive	inactive	–
CCOC(=O)/C=C/n1nnc(-c2cccc(Cl)c2)n1	Active	inactive	inactive	–	Activity [5]: Toxic; EC50 ([6]; Human immunodeficiency virus 1, NL4-3, HEK-293T): 0.6 µg/mL (≈ 2.15 µM); Activity [7]: 94%; Activity [8]: Toxic
c1ccc(-c2nnn[nH]2)cc1	inactive	inactive	inactive	inactive	–
CCOC(=O)/C=C/n1ccc(-c2ccccc2)n1	inactive	inactive	inactive	inactive	–
CCOC(=O)/C=C\n1nnnc1-c1ccccc1Cl	–	inactive	inactive	inactive	–
CCOC(=O)/C=C\n1nnnc1-c1ccc(Cl)cc1	Active	inactive	inactive	inactive	–
CCOC(=O)/C=C\n1nnnc1-c1cccc(I)c1	inactive	inactive	inactive	inactive	–
CCOC(=O)/C=C/n1nnnc1-c1ccccc1	inactive	inactive	inactive	inactive	–
CCOC(=O)/C=C/n1cnc(-c2ccccc2N)n1	inactive	inactive	inactive	inactive	–
CCOC(=O)/C=C/n1nnc(-c2cccc(F)c2)n1	Active	inactive	inactive	inactive	–
CCOC(=O)/C=C/n1ncnn1	inactive	inactive	inactive	inactive	–
CCOC(=O)/C=C/n1cnc(-c2ccccc2)c1	–	inactive	inactive	inactive	–
CCOC(=O)/C=C/n1ccnc1-c1ccccc1	inactive	inactive	inactive	inactive	–
CCOC(=O)/C=C/n1nnnc1-c1cccc(Cl)c1	–	inactive	inactive	inactive	–
CCOC(=O)/C=C\n1nnnc1-c1cccc(F)c1	inactive	inactive	inactive	inactive	–
CCOC(=O)/C=C\n1ccc(-c2ccccc2)n1	inactive	inactive	inactive	inactive	–
Clc1ccccc1-c1nnn[nH]1	inactive	inactive	inactive	inactive	–
CCOC(=O)C=Cn1ccnc1-c1ccccc1	inactive	inactive	inactive	inactive	–
Ic1cccc(-c2nnn[nH]2)c1	inactive	inactive	inactive	inactive	–

Compound	Activity [1]	Activity [2]	Activity [3]	Activity [4]	other results
CCOC(=O)/C=C/n1nnc(-c2ccccc2)n1	–	inactive	inactive	–	–
CCOC(=O)/C=C\n1nnc(-c2ccccc2Cl)n1	Active	inactive	–	Active	–
CCOC(=O)/C=C/n1nnc(-c2cc(Cl)ccc2N)n1	Active	inactive	inactive	Active	–
Cc1ccnc2c1NC(=O)c1cccnc1N2C1CC1	–	–	–	–	Activity ([6]; HEK-293T): inactive
CCOC(=O)/C=C\n1nnc(-c2cccc(Br)c2)n1	Active	inactive	–	Active	–
CCOC(=O)/C=C\n1nnc(-c2cccc(F)c2)n1	Active	inactive	–	Active	–
CCOC(=O)/C=C/n1nnc(-c2cccc(Br)c2)n1	Active	inactive	inactive	–	–
CCOC(=O)/C=C\n1cnc(-c2ccccc2N)n1	Active	inactive	inactive	–	–
CCOC(=O)/C=C\n1nnnc1-c1cccc(Br)c1	inactive	inactive	inactive	inactive	–
CCOC(=O)/C=C/n1nnnc1-c1ccc(Cl)cc1	inactive	inactive	inactive	inactive	–
CCOC(=O)/C=C/n1nnnc1-c1cccc(Br)c1	–	inactive	inactive	inactive	–
CCOC(=O)/C=C/n1nnnc1-c1cccc(I)c1	–	inactive	inactive	inactive	–
CCC(=C/[C@H](C)C/C=C/C(C)=C/[C@@H](C)C(=O)[C@@H](C)[C@H](O)[C@@H](C)C/C(C)=C/C(=O)O)/C=C/[C@@H]1OC(=O)C=C[C@@H]1C	–	–	–	–	Activity (HeLa [9]): inactive; Activity (HeLa [10]): inactive
CCOC(=O)/C=C/n1nnc(-c2ccccc2Cl)n1	Active	inactive	inactive	inactive	–
CCOC(=O)/C=C\n1nnnc1-c1cccc(Cl)c1	Active	inactive	inactive	inactive	–
CCOC(=O)/C=C\n1ncnn1	inactive	inactive	inactive	inactive	–
Nc1cc(Cl)ccc1-c1nnn[nH]1	inactive	inactive	inactive	inactive	–
CCOC(=O)/C=C\n1nnc(-c2cccc(I)c2)n1	Active	inactive	–	Active	–
Clc1ccc(-c2nnn[nH]2)cc1	inactive	inactive	inactive	inactive	–
Fc1cccc(-c2nnn[nH]2)c1	inactive	inactive	inactive	inactive	–
CCOC(=O)/C=C\n1cnc(-c2ccccc2)c1	Active	inactive	inactive	–	–
CCOC(=O)/C=C/n1nnc(-c2ccc(Cl)cc2)n1	Active	inactive	inactive	inactive	–
CCOC(=O)/C=C/n1nnc(-c2cccc(I)c2)n1	Active	inactive	inactive	–	–
